Assay results published in ChEMBL document CHEMBL3098013, “Novel pyrazole integrated 1,3,4-oxadiazoles: synthesis, characterization and antimicrobial evaluation” (2014).
Converted amounts (≈) assume the structure as drawn.

Experiments:
Assay type in all cases: functional
[1] = tested on: Aspergillus niger; experiment: Antimicrobial activity against Aspergillus niger MTCC 281 at 50 ug/ml after 48 hrs by disc diffusion method; conditions: MTCC 281, 48 h, read-out: DIZ
Procedure, shortened: (§1)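 Agar diffusion read-out is the diameter of the inhibition zone in mm. Each test was run in six replicates and reported as mean ± standard deviation, taken from at least three determinations.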

[2] = tested on: Fusarium verticillioides; experiment: Antimicrobial activity against Fusarium moniliforme MTCC 156 at 50 ug/ml after 48 hrs by disc diffusion method; conditions: MTCC 156, 48 h, read-out: DIZ; procedure, shortened: as §1
[3] = tested on: Klebsiella pneumoniae; experiment: Antimicrobial activity against Klebsiella pneumoniae MTCC 3384 after 24 hrs by microdilution method; conditions: MTCC 3384, 24 h
Procedure, shortened: (§2)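 The minimal inhibitory concentration was determined by dilution, alongside minimal bactericidal concentration for bacterial strains and minimal fungicidal concentration for fungal strains. Tests were run in six replicates, and the value is the mean of at least three determinations.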

[4] = tested on: Aspergillus flavus; experiment: Antimicrobial activity against Aspergillus flavus MTCC 873 at 50 ug/ml after 48 hrs by disc diffusion method; conditions: MTCC 873, 48 h, read-out: DIZ; procedure, shortened: as §1
[5] = tested on: Escherichia coli; experiment: Antimicrobial activity against Escherichia coli MTCC 724 at 50 ug/ml after 24 hrs by disc diffusion method; conditions: MTCC 724, 24 h, read-out: DIZ; procedure, shortened: as §1
[6] = tested on: Bacillus cereus; experiment: Antimicrobial activity against Bacillus cereus MTCC 8372 after 24 hrs by microdilution method; conditions: MTCC 8372, 24 h; procedure, shortened: as §2
[7] = tested on: Fusarium oxysporum; experiment: Antimicrobial activity against Fusarium oxysporum MTCC 284 at 50 ug/ml after 48 hrs by disc diffusion method; conditions: MTCC 284, 48 h, read-out: DIZ; procedure, shortened: as §1
[8] = tested on: Klebsiella pneumoniae; experiment: Antimicrobial activity against Klebsiella pneumoniae MTCC 3384 at 50 ug/ml after 24 hrs by disc diffusion method; conditions: MTCC 3384, 24 h, read-out: DIZ; procedure, shortened: as §1
[9] = tested on: Bacillus cereus; experiment: Antimicrobial activity against Bacillus cereus MTCC 8372 at 100 ug/ml after 24 hrs by disc diffusion method; conditions: MTCC 8372, 24 h, read-out: DIZ; procedure, shortened: as §1
[10] = tested on: Aspergillus flavus; experiment: Antimicrobial activity against Aspergillus flavus MTCC 873 at 100 ug/ml after 48 hrs by disc diffusion method; conditions: MTCC 873, 48 h, read-out: DIZ; procedure, shortened: as §1
[11] = tested on: Bacillus cereus; experiment: Antimicrobial activity against Bacillus cereus MTCC 8372 at 50 ug/ml after 24 hrs by disc diffusion method; conditions: MTCC 8372, 24 h, read-out: DIZ; procedure, shortened: as §1
[12] = tested on: Staphylococcus aureus; experiment: Antimicrobial activity against Staphylococcus aureus MTCC 96 after 24 hrs by microdilution method; conditions: MTCC 96, 24 h; procedure, shortened: as §2
[13] = tested on: Fusarium oxysporum; experiment: Antimicrobial activity against Fusarium oxysporum MTCC 284 after 48 hrs by microdilution method; conditions: MTCC 284, 48 h; procedure, shortened: as §2
[14] = tested on: Staphylococcus aureus; experiment: Antimicrobial activity against Staphylococcus aureus MTCC 96 at 100 ug/ml after 24 hrs by disc diffusion method; conditions: MTCC 96, 24 h, read-out: DIZ; procedure, shortened: as §1
[15] = tested on: Escherichia coli; experiment: Antimicrobial activity against Escherichia coli MTCC 724 after 24 hrs by microdilution method; conditions: MTCC 724, 24 h; procedure, shortened: as §2
[16] = tested on: Aspergillus niger; experiment: Antimicrobial activity against Aspergillus niger MTCC 281 at 100 ug/ml after 48 hrs by disc diffusion method; conditions: MTCC 281, 48 h, read-out: DIZ; procedure, shortened: as §1
[17] = tested on: Aspergillus niger; experiment: Antimicrobial activity against Aspergillus niger MTCC 281 after 48 hrs by microdilution method; conditions: MTCC 281, 48 h; procedure, shortened: as §2
[18] = tested on: Aspergillus flavus; experiment: Antimicrobial activity against Aspergillus flavus MTCC 873 after 48 hrs by microdilution method; conditions: MTCC 873, 48 h; procedure, shortened: as §2
[19] = tested on: Fusarium verticillioides; experiment: Antimicrobial activity against Fusarium moniliforme MTCC 156 after 48 hrs by microdilution method; conditions: MTCC 156, 48 h; procedure, shortened: as §2
[20] = tested on: Klebsiella pneumoniae; experiment: Antimicrobial activity against Klebsiella pneumoniae MTCC 3384 at 100 ug/ml after 24 hrs by disc diffusion method; conditions: MTCC 3384, 24 h, read-out: DIZ; procedure, shortened: as §1
[21] = tested on: Fusarium verticillioides; experiment: Antimicrobial activity against Fusarium moniliforme MTCC 156 at 100 ug/ml after 48 hrs by disc diffusion method; conditions: MTCC 156, 48 h, read-out: DIZ; procedure, shortened: as §1
[22] = tested on: Staphylococcus aureus; experiment: Antimicrobial activity against Staphylococcus aureus MTCC 96 at 50 ug/ml after 24 hrs by disc diffusion method; conditions: MTCC 96, 24 h, read-out: DIZ; procedure, shortened: as §1
[23] = tested on: Escherichia coli; experiment: Antimicrobial activity against Escherichia coli MTCC 724 at 100 ug/ml after 24 hrs by disc diffusion method; conditions: MTCC 724, 24 h, read-out: DIZ; procedure, shortened: as §1
[24] = tested on: Fusarium oxysporum; experiment: Antimicrobial activity against Fusarium oxysporum MTCC 284 at 100 ug/ml after 48 hrs by disc diffusion method; conditions: MTCC 284, 48 h, read-out: DIZ; procedure, shortened: as §1

| Structure (SMILES) | zone of inhibition at 50 µg/mL [1] [mm] | zone of inhibition at 50 µg/mL [2] [mm] | MBC [3] [µg/mL] | MIC [3] [µg/mL] | zone of inhibition at 50 µg/mL [4] [mm] | zone of inhibition at 50 µg/mL [5] [mm] | MBC [6] [µg/mL] | MIC [6] [µg/mL] | zone of inhibition at 50 µg/mL [7] [mm] | zone of inhibition at 50 µg/mL [8] [mm] | zone of inhibition at 100 µg/mL [9] [mm] | zone of inhibition at 100 µg/mL [10] [mm] | zone of inhibition at 50 µg/mL [11] [mm] | MBC [12] [µg/mL] | MIC [12] [µg/mL] | MFC [13] [µg/mL] | MIC [13] [µg/mL] | zone of inhibition at 100 µg/mL [14] [mm] | MBC [15] [µg/mL] | MIC [15] [µg/mL] | further results |
| --- | --- | --- | --- | --- | --- | --- | --- | --- | --- | --- | --- | --- | --- | --- | --- | --- | --- | --- | --- | --- | --- |
| Cc1c(C(=O)NNC(=O)c2ccccc2)c(-c2ccccc2)nn1-c1ccccc1 | 8 | 6 | 200 (≈ 504 µM) | 25 (≈ 63.1 µM) | 10 | 13 | 180 (≈ 454 µM) | 25 (≈ 63.1 µM) | 8 | 8 | 16 | 12 | 8 | 200 (≈ 504 µM) | 25 (≈ 63.1 µM) | 260 (≈ 656 µM) | 40 (≈ 101 µM) | 18 | 190 (≈ 479 µM) | 25 (≈ 63.1 µM) | zone of inhibition at 100 µg/mL [16]: 14 mm; MFC [17]: 215 µg/mL (≈ 542 µM); MIC [17]: 30 µg/mL (≈ 75.7 µM); MFC [18]: 275 µg/mL (≈ 694 µM); MIC [18]: 50 µg/mL (≈ 126 µM); MFC [19]: 260 µg/mL (≈ 656 µM); MIC [19]: 50 µg/mL (≈ 126 µM); zone of inhibition at 100 µg/mL [20]: 14 mm; zone of inhibition at 100 µg/mL [21]: 9 mm; zone of inhibition at 50 µg/mL [22]: 6 mm; zone of inhibition at 100 µg/mL [23]: 18 mm; zone of inhibition at 100 µg/mL [24]: 10 mm |
| Cc1c(-c2nnc(-c3ccc(Cl)cc3)o2)c(-c2ccccc2)nn1-c1ccccc1 | 9 | 6 | 220 (≈ 533 µM) | 30 (≈ 72.7 µM) | 14 | 10 | 240 (≈ 581 µM) | 40 (≈ 96.9 µM) | 4 | 6 | 8 | 16 | 4 | 250 (≈ 606 µM) | 45 (≈ 109 µM) | 275 (≈ 666 µM) | 40 (≈ 96.9 µM) | 10 | 235 (≈ 569 µM) | 35 (≈ 84.8 µM) | zone of inhibition at 100 µg/mL [16]: 24 mm; MFC [17]: 215 µg/mL (≈ 521 µM); MIC [17]: 25 µg/mL (≈ 60.6 µM); MFC [18]: 230 µg/mL (≈ 557 µM); MIC [18]: 30 µg/mL (≈ 72.7 µM); MFC [19]: 300 µg/mL (≈ 727 µM); MIC [19]: 55 µg/mL (≈ 133 µM); zone of inhibition at 100 µg/mL [20]: 12 mm; zone of inhibition at 100 µg/mL [21]: 8 mm; zone of inhibition at 50 µg/mL [22]: 5 mm; zone of inhibition at 100 µg/mL [23]: 12 mm; zone of inhibition at 100 µg/mL [24]: 8 mm |
| COc1cc(-c2nn(-c3ccccc3)c(C)c2-c2nnc(-c3ccccc3)o2)cc(OC)c1OC | 10 | 5 | 175 (≈ 374 µM) | 25 (≈ 53.4 µM) | 6 | 12 | 160 (≈ 342 µM) | 20 (≈ 42.7 µM) | 8 | 6 | 22 | 12 | 11 | 155 (≈ 331 µM) | 20 (≈ 42.7 µM) | 290 (≈ 619 µM) | 40 (≈ 85.4 µM) | 26 | 170 (≈ 363 µM) | 25 (≈ 53.4 µM) | zone of inhibition at 100 µg/mL [16]: 20 mm; MFC [17]: 220 µg/mL (≈ 470 µM); MIC [17]: 30 µg/mL (≈ 64 µM); MFC [18]: 275 µg/mL (≈ 587 µM); MIC [18]: 45 µg/mL (≈ 96 µM); MFC [19]: 300 µg/mL (≈ 640 µM); MIC [19]: 55 µg/mL (≈ 117 µM); zone of inhibition at 100 µg/mL [20]: 10 mm; zone of inhibition at 100 µg/mL [21]: 10 mm; zone of inhibition at 50 µg/mL [22]: 10 mm; zone of inhibition at 100 µg/mL [23]: 17 mm; zone of inhibition at 100 µg/mL [24]: 10 mm |
